Experiments:
[1] = molecular target: T1, Polyunsaturated fatty acid 5-lipoxygenase (Homo sapiens, UniProt P09917); test: Inhibitory concentration against arachidonic acid 5-lipoxygenation; type: functional
T1 sequence (P09917 whole entry): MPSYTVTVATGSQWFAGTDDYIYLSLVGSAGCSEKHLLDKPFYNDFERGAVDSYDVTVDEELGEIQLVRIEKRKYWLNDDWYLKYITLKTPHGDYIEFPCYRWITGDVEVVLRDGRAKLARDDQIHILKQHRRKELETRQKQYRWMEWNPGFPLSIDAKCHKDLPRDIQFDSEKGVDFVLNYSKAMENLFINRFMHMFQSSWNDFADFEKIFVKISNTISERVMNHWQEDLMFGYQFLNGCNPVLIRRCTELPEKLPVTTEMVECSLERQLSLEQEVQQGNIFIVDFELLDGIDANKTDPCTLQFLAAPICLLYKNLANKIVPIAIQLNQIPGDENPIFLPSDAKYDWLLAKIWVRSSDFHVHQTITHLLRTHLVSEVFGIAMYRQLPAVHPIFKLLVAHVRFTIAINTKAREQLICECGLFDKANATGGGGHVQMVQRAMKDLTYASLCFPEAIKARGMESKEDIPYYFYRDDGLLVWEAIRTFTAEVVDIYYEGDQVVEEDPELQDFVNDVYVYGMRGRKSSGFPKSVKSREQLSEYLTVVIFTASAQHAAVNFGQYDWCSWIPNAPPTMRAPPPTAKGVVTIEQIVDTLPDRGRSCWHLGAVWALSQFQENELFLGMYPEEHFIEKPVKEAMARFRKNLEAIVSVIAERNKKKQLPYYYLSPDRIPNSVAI
Procedure, shortened: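 Bovine PMNL (10^7 cells/mL) were stimulated with Ca-ionophore. Compound was preincubated for 15 min at 37 °C.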

HaCaT = test: Antiproliferative activity against HaCaT cells; type: functional, cell-based; details: Homo sapiens
Procedure, shortened: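 HaCaT human keratinocytes were kept in DMEM with 10% FCS, penicillin and streptomycin at 37 °C under 8% CO2. After 48 h the cells were detached with trypsin/EDTA and counted by phase-contrast microscopy.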

Liposome = test: Inhibition of 2,2'-azobis(2-aminopropane)hydrochloride (AAPH) induced lipid peroxidation in bovine brain phospholipid liposomes; type: functional, subcellular, Bos taurus
[2] = Reducing activity against 2,2-diphenyl-1-picrylhydrazyl (DPPH) with equimolar compound; type: functional
Procedure, shortened: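 Test compound and DPPH, each 10⁻⁴ M in acetone/PBS (1-1 v/v), mixed 1 mL + 1 mL. DPPH reduction followed spectrophotometrically at 516 nm. Reciprocal DPPH concentration plotted against time gave straight lines, and second-order rate constants (M⁻¹ s⁻¹) were taken from the slopes. Values are means, N = 3-6. Highly reactive compounds gave approximate values only.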

IC50 [1]: 7 µM
IC50 (Liposome): 79 µM
Compound: O=C1c2c(O)cccc2Cc2cccc(O)c21 [ANTHRALIN]
IC50 (HaCaT): 0.2 µM
kDPPH [2]: 24.2 M⁻¹ s⁻¹
